Assay outcomes as filed in PubChem.
TRPC4 potent: TRPC4 (mouse) allosteric potentiation | Q9QUQ5 | HEK293 TRPC4beta/mu-opioid, DAMGO EC20, Fluo-4 Ca2+ flux; hits give high values | B-score at 10 µM | 0.42% of 310,000 active;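 active = B-score of calcium response area above 5 SD of library B-scores, with initial fluorescence ratio within 5 SD of library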
TRPC4 block: blocks the mouse TRPC4 cation channel | 0.39% of 300,000 active | HEK293 TRPC4beta/mu-opioid, DAMGO-evoked Fluo4 calcium flux; hits give low values | B-score at 10 µM | Q9QUQ5;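 active = B-score over 3 SD under the library average, no early fluorescence shift, positive overall ratio signal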
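Signal: kinetic Fluo4 fluorescence imaging of calcium influx. Material: stable TRPC4beta/mu-opioid receptor HEK293 cells. Probe or stimulus: DAMGO in two steps, submaximal then maximal.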
TRPC6 activator: activates the mouse TRPC6 cation channel. Q61143. HEK293-TRPC6 membrane potential dye fluorescence; hits give high values. B-score at 10 µM. 0.13% of 310,000 active. AID 2550;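 active = B-score of the integrated fluorescence ratio above library mean plus 3 SD, and starting fluorescence ratio within library mean plus 5 SD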;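 note: higher score means more depolarization so channel activation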
Target sequence (Q61143 whole entry, looked up): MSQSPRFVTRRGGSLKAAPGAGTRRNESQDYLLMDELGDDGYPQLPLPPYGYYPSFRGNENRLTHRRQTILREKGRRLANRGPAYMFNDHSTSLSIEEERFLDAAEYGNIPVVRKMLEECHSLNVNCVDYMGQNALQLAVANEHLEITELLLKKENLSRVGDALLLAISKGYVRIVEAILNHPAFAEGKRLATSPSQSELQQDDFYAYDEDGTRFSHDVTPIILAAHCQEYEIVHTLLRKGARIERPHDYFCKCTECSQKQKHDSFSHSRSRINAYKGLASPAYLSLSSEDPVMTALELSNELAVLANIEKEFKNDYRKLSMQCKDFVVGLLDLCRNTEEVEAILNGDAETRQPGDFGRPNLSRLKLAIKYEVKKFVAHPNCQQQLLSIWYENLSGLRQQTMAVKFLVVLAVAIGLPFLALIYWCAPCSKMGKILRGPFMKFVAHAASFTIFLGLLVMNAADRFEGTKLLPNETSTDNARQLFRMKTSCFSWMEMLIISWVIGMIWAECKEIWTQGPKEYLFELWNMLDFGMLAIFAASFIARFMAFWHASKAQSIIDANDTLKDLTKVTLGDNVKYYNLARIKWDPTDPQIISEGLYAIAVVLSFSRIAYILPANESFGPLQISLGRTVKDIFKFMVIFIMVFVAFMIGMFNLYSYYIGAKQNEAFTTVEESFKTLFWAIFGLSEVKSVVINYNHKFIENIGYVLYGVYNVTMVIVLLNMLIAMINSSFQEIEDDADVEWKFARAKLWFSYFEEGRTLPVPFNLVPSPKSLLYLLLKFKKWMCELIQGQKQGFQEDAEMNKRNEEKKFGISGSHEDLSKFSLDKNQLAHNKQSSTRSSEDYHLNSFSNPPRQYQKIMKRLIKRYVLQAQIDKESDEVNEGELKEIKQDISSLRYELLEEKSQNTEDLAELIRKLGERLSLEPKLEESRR
TRPC4 agonist: opens the mouse TRPC4 cation channel; Q9QUQ5; HEK293 TRPC4beta/mu-opioid, Fluo4 calcium fluorescence; hits give high values; B-score at 10 µM; 0.49% of 310,000 active; AID 2237;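 active = B-score above 5 SD of library B-scores, and initial fluorescence ratio not above library mean plus 5 SD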;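 note: positive B-score marks a calcium rise read as TRPC4 activation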
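Material: TRPC4beta and mu-opioid receptor HEK293 stable cells | Incubation: 45 min room-temperature Fluo4 loading, 110 s read | Detection: Kinetic Fluo4 calcium fluorescence | Measure: Integrated baseline-normalised fluorescence ratio, converted to per-well B score | Benchmarks: Low control buffer alone, high control maximal DAMGO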
TRPC6 inh: inhibitors of mouse TRPC6 channel; HEK293-TRPC6, membrane potential dye, ACh-evoked depolarization; hits give low values; B-score at 10 µM; Q61143; 1.1% of 310,000 active;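 active = B-score under library mean minus 3 SD, initial fluorescence not abnormally high, positive integrated signal ratio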;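 note: B-score derived from integrated fluorescence ratio over the kinetic read; more negative B-score means stronger inhibition of depolarization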
TRPC4 spec 2: second check of whether TRPC6 inhibitors also affect mouse TRPC4; AID 2776; inhibition, % at 10 µM; shares compounds with TRPC6 inh; HEK293 TRPC4/MOR, membrane potential dye fluorescence; channel activated by saturating DAMGO dose; 42% of 920 active;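 active = compounds whose fluorescence signal differed from control wells by over 3 SD, either direction, in both duplicate plates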
TRPC4 spec: tests whether TRPC6 inhibitors also affect mouse TRPC4; shares compounds with TRPC6 inh; 61% of 920 active; activity change, negative = inhibition, % at 10 µM; AID 2777; HEK293 TRPC4/mu-opioid, membrane potential fluorescence;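 active = rise or fall in signal beyond 3 SD of buffer-only wells in both replicate plates, either sign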;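 note: integrated kinetic ratio of fluorescence range over baseline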
HEK293 MPD ctr 2-1: second counter-screen for TRPC6 inhibitors: parental HEK293 cells. shares compounds with TRPC6 inh. parental HEK293 membrane potential dye fluorescence; maximal acetylcholine challenge after compound addition. signal change vs control, % at 10 µM. 31% of 920 active. AID 2779;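 active = membrane potential signal moving either way by over 3 SD of the maximum-effect control, in both duplicate plates, meaning non-specific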
HEK293 MPD ctr-1: parental HEK293 nonspecific activity of TRPC6 inhibitors. shares compounds with TRPC6 inh. parental HEK293 membrane potential dye fluorescence. membrane potential signal change, % at 10 µM. 60% of 920 active. AID 2780;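 active = membrane potential signal shifting up or down by more than 3 SD of buffer-only wells, on both duplicate plates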
HEK293 MPD ctr-2: parental HEK293 nonspecific activity of TRPC6 modulators; shares compounds with TRPC6 inh; membrane potential signal change, % at 10 µM; 51% of 2,400 active; membrane potential dye fluorescence; AID 488924;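 active = membrane potential signal moves up or down beyond 5 SD from buffer-only wells, on both duplicate plates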
HEK293 MPD ctr 2-2: second check of TRPC6 modulator effects in parental HEK293 cells; shares compounds with TRPC6 inh; membrane potential dye fluorescence; after compound, maximal acetylcholine stimulation; inhibition, % at 10 µM; 14% of 2,400 active; AID 488926;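 active = membrane potential signal drops by more than 5 SD from the mean control signal, in both duplicate plates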
TRPC4/MOR mod: selectivity of TRPC6 modulators against mouse TRPC4 | shares compounds with TRPC6 inh | HEK293 TRPC4/mu-opioid, membrane potential fluorescence | percent change from control (negative = decrease, positive = increase), % at 10 µM | 69% of 2,400 active | AID 488927;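 active = membrane potential signal moved up or down beyond 5 SD of buffer control wells, in both duplicate plates, actives on both sides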
TRPC4 ctr inh 2: second selectivity test of TRPC6 modulators against mouse TRPC4 | shares compounds with TRPC6 inh | HEK293 TRPC4/mu-opioid, membrane potential dye fluorescence; stimulated with maximal-effect DAMGO | inhibition, % at 10 µM | 55% of 2,400 active;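 active = drop in membrane potential signal beyond 5 SD of the control wells in both duplicate plates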;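 note: TRPC4 counter screen for TRPC6 hits run under conditions tuned for TRPC6 not TRPC4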
TRPC6 block conf: confirmation of mouse TRPC6 inhibitors. shares compounds with TRPC6 inh. HEK293-TRPC6, membrane potential dye, ACh-evoked depolarization. inhibition, % at 10 µM. 43% of 3,300 active;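 active = fluorescence ratio falls more than 5 SD below the full-stimulation control mean, in both duplicate runs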;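 note: integrated fluorescence ratio of peak minus minimum over baseline after agonist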
TRPC6 act conf: confirmation of mouse TRPC6 activators. shares compounds with TRPC6 inh. AID 488961. HEK293-TRPC6 membrane potential dye fluorescence, FDSS. activation, % at 10 µM. 11% of 2,800 active;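 active = ratio signal rise beyond 5 SD above unstimulated control wells' mean, seen in both duplicate runs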
Of the large screens only hits and unclear results are named; the others gave an inactive call (follow-up assays come after a bar, where shown); ! = not confirmed by another sample. A selection: hits, their analogues and other compounds. The true share with any hit is near 2.3%.

COc1ccc(CCn2c(=N)c(C(=O)NC3CCCC3)cc3c(=O)n4ccccc4nc32)cc1	TRPC6 inh -6.5 | HEK293 MPD ctr-2 169% | HEK293 MPD ctr 2-2 114% | TRPC4/MOR mod 26% | TRPC4 ctr inh 2 86% | TRPC6 block conf 64% | TRPC6 act conf inactive
Cc1cc(C)nc(/N=C(\N)N2CCc3ccccc32)n1	TRPC6 inh -6.4 | HEK293 MPD ctr-2 inactive | HEK293 MPD ctr 2-2 inactive | TRPC4/MOR mod -12% | TRPC4 ctr inh 2 46% | TRPC6 block conf inactive | TRPC6 act conf inactive
CC(=O)Oc1c(/C=C(\C#N)C(N)=O)[nH]c2ccccc12	TRPC6 activator 27 | HEK293 MPD ctr-2 657% | HEK293 MPD ctr 2-2 inactive | TRPC4/MOR mod 170% | TRPC4 ctr inh 2 inactive | TRPC6 block conf inactive | TRPC6 act conf 170%
CCOC(=O)C1=C(C)N(C)C(=S)NC1c1ccccc1 (stereo not drawn)	none
CCOC(=O)c1c(C)n(C)c2ccc(O)c(CN3CCC(C)CC3)c12	TRPC6 inh -9.4 | HEK293 MPD ctr-2 -140% | HEK293 MPD ctr 2-2 inactive | TRPC4/MOR mod -18% | TRPC4 ctr inh 2 73% | TRPC6 block conf 64% | TRPC6 act conf inactive
Cc1c(C(=O)OCCN2CCCCC2)oc2ccccc12	TRPC6 inh -8.6 | TRPC4 spec 2 inactive | TRPC4 spec 10% | HEK293 MPD ctr 2-1 inactive | HEK293 MPD ctr-1 15% | TRPC6 block conf inactive
CN(CC(=O)Nc1ccc(Cl)c(C(F)(F)F)c1)C(=O)Cc1c[nH]c2ccccc12	TRPC6 inh -5.74 | HEK293 MPD ctr-2 inactive | HEK293 MPD ctr 2-2 inactive | TRPC4/MOR mod -11.0% | TRPC4 ctr inh 2 48.5% | TRPC6 block conf 57.5% | TRPC6 act conf inactive
O=C(N/C(=C\c1cccc([N+](=O)[O-])c1)C(=O)N1CCOCC1)c1ccco1	none
CCN(CC)c1ccc(-c2nc3cnccc3n2C)cc1	TRPC6 inh -5.9 | HEK293 MPD ctr-2 -170% | HEK293 MPD ctr 2-2 inactive | TRPC4/MOR mod -30% | TRPC4 ctr inh 2 34% | TRPC6 block conf inactive | TRPC6 act conf inactive
Cc1[nH]c2ccccc2c1/C=N/Nc1ccc([N+](=O)[O-])cc1	TRPC6 activator 11.5 | HEK293 MPD ctr-2 143.5% | HEK293 MPD ctr 2-2 inactive | TRPC4/MOR mod 35.5% | TRPC4 ctr inh 2 inactive | TRPC6 block conf inactive | TRPC6 act conf 56.0%
O=c1c2c3c(sc2nc(NCCO)n1-c1ccccc1)CCCC3	none
CCC(CC)CN1C(Nc2ccccc2)=NC[C@@H]1C	none
CCn1ncc(CN2CCC(Oc3cc(C(=O)NC4CC4)ccc3OC)CC2)c1C	none
CC(=O)Nc1c(-c2ccccc2)nc2ccc(Cl)cn12	none
Nc1ncc([N+](=O)[O-])c(N2CCCCCC2)n1	none
[O-]/[N+](=C\c1ccncc1)c1ccc(Br)cc1	none
CN(Cc1ccc(F)cc1)S(=O)(=O)c1nnc(NC(=O)c2ccccc2Br)s1	TRPC4 block -6, TRPC6 activator 16.9 | HEK293 MPD ctr-2 inactive | HEK293 MPD ctr 2-2 inactive | TRPC4/MOR mod 17.0% | TRPC4 ctr inh 2 62.0% | TRPC6 block conf inactive | TRPC6 act conf inactive
COc1ccc(C(=O)NC(=S)Nc2ccc(CN3CCCCC3)cc2)cc1Cl	none
Fc1ccc(Nc2nnc(C(F)(F)F)s2)cc1Cl	TRPC6 inh -8.78 | TRPC4 spec 2 inactive | TRPC4 spec inactive | HEK293 MPD ctr 2-1 inactive | HEK293 MPD ctr-1 inactive | TRPC6 block conf 61.0% | TRPC6 act conf inactive
Cc1ccc(NC(=O)CSc2nnc(C3CC3)n2N)cc1S(=O)(=O)N1CCOCC1	none
CN1CCS/C1=C/C=C1/SC(=S)N(Cc2ccccc2)C1=O	TRPC6 activator 19 | HEK293 MPD ctr-2 278% | HEK293 MPD ctr 2-2 inactive | TRPC4/MOR mod 49% | TRPC4 ctr inh 2 inactive | TRPC6 block conf inactive | TRPC6 act conf 112%
NC(=O)CC(NC(=O)c1ccc(Br)cc1)c1ccc(N2CCCCCCC2)c([N+](=O)[O-])c1 (stereo not drawn)	none
O=C(Nc1cccc(C(=O)N2CCCc3ccccc32)c1)c1ccccc1	none
CCOC(=O)/C(=N\Nc1ccccc1[N+](=O)[O-])c1csc(N)n1	TRPC6 inh -5.18 | HEK293 MPD ctr-2 inactive | HEK293 MPD ctr 2-2 inactive | TRPC4/MOR mod -18.5% | TRPC4 ctr inh 2 inactive | TRPC6 block conf inactive | TRPC6 act conf inactive
CCOC(=O)Cn1c(=N)n(CCOc2ccc3ccccc3c2)c2ccccc21	TRPC6 inh -5.3 | HEK293 MPD ctr-2 inactive | HEK293 MPD ctr 2-2 inactive | TRPC4/MOR mod inactive | TRPC4 ctr inh 2 70% | TRPC6 block conf 40% | TRPC6 act conf inactive
COc1ccccc1-c1c(C)oc2c(CN3CCCC(C)C3)c(O)ccc2c1=O (stereo not drawn)	none
CC1CCC(C(C)C)C(OCC[N+](C)(C)C)C1 (stereo not drawn)	TRPC6 inh -7.7 | TRPC4 spec 2 inactive | TRPC4 spec inactive | HEK293 MPD ctr 2-1 4.5% | HEK293 MPD ctr-1 inactive | TRPC6 block conf 80% | TRPC6 act conf inactive
O=C1CCCN1CCCNc1ncccc1[N+](=O)[O-]	none
